Active and inactive are the calls of the source. No cut-off for these calls is given here.
What was measured:
RAW264.7 [1] = experiment: Cytotoxicity against mouse RAW264.7 cells assessed as reduction in cell viability up to 100 ug/ml after 24 hrs by MTT assay; assay type: cell-based; conditions: raw264.7, 24 h
How it was run: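 RAW 264.7 cells were seeded at 5 × 10^4 per well and exposed 24 h to 0.1, 1, 10, 50 and 100 μg/mL. MTT was then added in full DMEM for 4 h, formazan was dissolved in DMSO, and OD was read at 550 nm.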

RAW264.7 [2] = experiment: Anti-inflammatory activity in mouse RAW264.7 cells assessed as reduction in LPS-induced TNFalpha production preincubated for 2 hrs followed by LPS stimulation for 24 hrs by ELISA; assay type: functional, cell-based
How it was run: (§1)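 RAW 264.7 cells (DMEM, 10% heat-inactivated FBS, 37 °C, 5% CO2) pretreated 2 h with compound at 0.1, 1 or 10 μg/mL, then LPS 1 μg/mL for 24 h. TNF-α and IL-6 in the supernatant measured by sandwich ELISA. Dexamethasone 10 and 20 μM served as reference. Means ± SEM of quintuplicate replicates, one representative experiment.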

RAW264.7 [3] = experiment: Anti-inflammatory activity in mouse RAW264.7 cells assessed as reduction in LPS-induced IL-6 production preincubated for 2 hrs followed by LPS stimulation for 24 hrs by ELISA; assay type: functional, cell-based; how it was run: as §1
RAW264.7 [4] = experiment: Anti-inflammatory activity in mouse RAW264.7 cells assessed as reduction in LPS-induced NO production up to 10 ug/ml preincubated for 2 hrs followed by LPS stimulation for 24 hrs by Griess assay; assay type: functional, cell-based
How it was run: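 RAW 264.7 cells were pretreated 2 h with 0.1–10 μg/mL, then given LPS 1 μg/mL for 24 h. Supernatant was mixed 1:1 with Griess reagent (sulfanilamide in 5% phosphoric acid plus α-naphthylamide) for 15 min at room temperature, and A550 was read. Nitrite served as the NO index. Dexamethasone 10 and 20 μM was the reference. Quintuplicates, mean ± SEM.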

Homo sapiens = species on record: Homo sapiens; experiment: Inhibition of NF-kB (unknown origin) activation expressed in LPS-stimulated mouse RAW264.7 cells up to 10 ug/ml preincubated for 2 hrs followed by LPS stimulation for 4 hrs by luciferase reporter gene assay; assay type: cell-based
How it was run: (§2)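 Cells were plated at 5 × 10^5/mL and transiently cotransfected by lipofection with pGL3-NF-κB-Luc or pGL2-AP-1-Luc plus a normalization plasmid. After 24 h they were pretreated 2 h with the compound (0.1, 1, 10 μg/mL for NF-κB), then given LPS 1 μg/mL for 4 h. Cells were washed in cold PBS, and luciferase was read in the lysates.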

[5] = biological target: Transcription factor p65 (Mus musculus) (UniProt Q04207); experiment: Inhibition of p65 nuclear translocation in LPS-stimulated mouse RAW264.7 cells preincubated for 2 hrs followed by LPS stimulation for 4 hrs by Western blot method
How it was run: (§3)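 Pretreatment was 2 h (0.1, 1, 10 μg/mL), then LPS 1 μg/mL for 4 h. Cytosolic extracts came from a 1500g, 10 min, 4 °C spin and nuclear fractions from 13000g, 10 min, 4 °C. p65, c-Jun and c-Fos were detected by Western blot (8% SDS-PAGE, PVDF, ECL), with β-actin as reprobe control.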

[6] = biological target: T1, NF-kappa-B inhibitor alpha (Mus musculus) (UniProt Q9Z1E3); experiment: Inhibition of LPS-induced degradation of IkappaB-alpha in mouse RAW264.7 cells at 10 ug/ml preincubated for 2 hrs followed by LPS stimulation up to 45 mins by Western blot method; assay type: cell-based
T1 sequence (whole entry): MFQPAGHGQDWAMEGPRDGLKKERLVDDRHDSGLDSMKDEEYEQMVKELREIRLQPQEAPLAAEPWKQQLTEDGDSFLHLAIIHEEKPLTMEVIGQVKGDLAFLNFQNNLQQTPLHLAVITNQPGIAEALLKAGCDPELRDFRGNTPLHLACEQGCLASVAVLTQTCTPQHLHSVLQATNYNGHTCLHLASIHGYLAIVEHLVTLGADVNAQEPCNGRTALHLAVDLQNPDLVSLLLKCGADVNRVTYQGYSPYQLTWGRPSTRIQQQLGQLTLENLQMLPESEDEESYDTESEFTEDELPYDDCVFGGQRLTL
How it was run: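 Cells were pretreated 2 h with 10 μg/mL, then given LPS 1 μg/mL for varying times. IκBα was detected in lysates by Western blot with ECL, using β-actin as internal control. Results are representative of three experiments.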

[7] = biological target: Transcription factor Jun (Homo sapiens) (UniProt P05412); experiment: Inhibition of AP-1 (unknown origin) activation expressed in LPS-stimulated mouse RAW264.7 cells preincubated for 2 hrs followed by LPS stimulation for 4 hrs by luciferase reporter gene assay; assay type: cell-based; how it was run: as §2
[8] = biological target: Transcription factor Jun (Mus musculus) (UniProt P05627); experiment: Inhibition of LPS-induced nuclear translocation of AP-1 c-Jun component in mouse RAW264.7 cells up to 10 ug/ml preincubated for 2 hrs followed by LPS stimulation for 4 hrs by Western blot method; assay type: cell-based; how it was run: as §3
RAW264.7 [9] = experiment: Induction of LPS-induced ATF-3 expression in mouse RAW264.7 cells preincubated for 2 hrs followed by LPS stimulation for 4 hrs by Western blot method; assay type: functional, cell-based
How it was run: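 Cells were pretreated 2 h (0.1–10 μg/mL), then stimulated with LPS 1 μg/mL for 4 h. ATF-3 was detected by Western blot (8% SDS-PAGE, PVDF, ECL) and quantified by densitometry, normalized to β-actin, in arbitrary units. Blots are representative of three experiments.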

RAW264.7 [10] = experiment: Anti-inflammatory activity in mouse RAW264.7 cells transfected with ATF-3 shRNA assessed as reduction in LPS-induced TNFalpha production at 10 ug/ml preincubated for 2 hrs followed by LPS stimulation for 24 hrs by ELISA; assay type: functional, cell-based
How it was run: (§4)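 Cells received compound at 10 μg/mL for 2 h, then LPS 1 μg/mL for 24 h. TNF-α and IL-6 in the medium were measured by ELISA and compared with control shRNA cells.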

RAW264.7 [11] = experiment: Anti-inflammatory activity in mouse RAW264.7 cells transfected with ATF-3 shRNA assessed as reduction in LPS-induced IL-6 production at 10 ug/ml preincubated for 2 hrs followed by LPS stimulation for 24 hrs by ELISA; assay type: functional, cell-based; how it was run: as §4
Mus musculus = species on record: Mus musculus; experiment: Inhibition of LPS-induced JNK phosphorylation in mouse RAW264.7 cells up to 10 ug/ml preincubated for 2 hrs followed by LPS stimulation for 15 mins by Western blot method; assay type: cell-based
How it was run: (§5)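 RAW 264.7 cells were preincubated 2 h at 0.1, 1 or 10 μg/mL, then exposed to LPS 1 μg/mL for 15 min. Lysates were resolved on 8% SDS-PAGE, transferred to PVDF and probed for the phosphorylated MAP kinases. Detection was by ECL, with membranes reprobed for β-actin as loading control.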

[12] = biological target: Mitogen-activated protein kinase 1 and 3 (ERK2 and ERK1) (Mus musculus) (UniProt P63085+Q63844); experiment: Inhibition of LPS-induced ERK1/2 phosphorylation in mouse RAW264.7 cells up to 10 ug/ml preincubated for 2 hrs followed by LPS stimulation for 15 mins by Western blot method; assay type: cell-based; how it was run: as §5
[13] = biological target: MAP kinase p38 (Mus musculus) (UniProt P47811+O08911+Q9WUI1+Q9Z1B7); experiment: Inhibition of LPS-induced MAPK p38 phosphorylation in mouse RAW264.7 cells up to 10 ug/ml preincubated for 2 hrs followed by LPS stimulation for 15 mins by Western blot method; assay type: cell-based; how it was run: as §5
[14] = biological target: Proto-oncogene c-Fos (Mus musculus) (UniProt P01101); experiment: Inhibition of LPS-induced nuclear translocation of AP-1 c-Fos component in mouse RAW264.7 cells up to 10 ug/ml preincubated for 2 hrs followed by LPS stimulation for 4 hrs by Western blot method
Chain of Proto-oncogene c-Fos (Mus musculus) (P01101 whole entry, looked up): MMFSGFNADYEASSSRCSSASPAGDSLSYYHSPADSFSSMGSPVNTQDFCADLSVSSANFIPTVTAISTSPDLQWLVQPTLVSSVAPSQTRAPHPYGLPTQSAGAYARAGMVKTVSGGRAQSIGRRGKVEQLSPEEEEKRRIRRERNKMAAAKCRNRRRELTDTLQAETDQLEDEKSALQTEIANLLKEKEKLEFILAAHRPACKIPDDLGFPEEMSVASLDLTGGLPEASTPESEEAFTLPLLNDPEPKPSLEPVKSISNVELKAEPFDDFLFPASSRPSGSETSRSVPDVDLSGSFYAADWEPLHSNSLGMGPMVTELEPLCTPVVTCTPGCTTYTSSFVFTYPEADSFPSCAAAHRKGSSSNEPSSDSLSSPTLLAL

Chain of Transcription factor p65 (Mus musculus) (Q04207 whole entry): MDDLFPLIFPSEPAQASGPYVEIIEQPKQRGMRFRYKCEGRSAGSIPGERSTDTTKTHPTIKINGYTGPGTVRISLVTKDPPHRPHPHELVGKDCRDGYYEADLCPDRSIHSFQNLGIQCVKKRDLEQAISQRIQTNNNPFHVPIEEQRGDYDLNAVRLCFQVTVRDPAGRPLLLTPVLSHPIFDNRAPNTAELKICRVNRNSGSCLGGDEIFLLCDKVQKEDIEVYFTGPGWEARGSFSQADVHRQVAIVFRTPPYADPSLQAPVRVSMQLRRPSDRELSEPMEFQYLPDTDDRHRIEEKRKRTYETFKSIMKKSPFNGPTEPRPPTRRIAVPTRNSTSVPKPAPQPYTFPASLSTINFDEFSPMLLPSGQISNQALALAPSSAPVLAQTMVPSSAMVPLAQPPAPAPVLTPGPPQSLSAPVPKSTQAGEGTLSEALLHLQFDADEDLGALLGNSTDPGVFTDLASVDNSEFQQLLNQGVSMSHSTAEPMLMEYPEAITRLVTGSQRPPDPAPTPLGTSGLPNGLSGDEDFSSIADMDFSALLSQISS
Chain of Mitogen-activated protein kinase 1 and 3 (ERK2 and ERK1) (Mus musculus) (P63085 whole entry, looked up): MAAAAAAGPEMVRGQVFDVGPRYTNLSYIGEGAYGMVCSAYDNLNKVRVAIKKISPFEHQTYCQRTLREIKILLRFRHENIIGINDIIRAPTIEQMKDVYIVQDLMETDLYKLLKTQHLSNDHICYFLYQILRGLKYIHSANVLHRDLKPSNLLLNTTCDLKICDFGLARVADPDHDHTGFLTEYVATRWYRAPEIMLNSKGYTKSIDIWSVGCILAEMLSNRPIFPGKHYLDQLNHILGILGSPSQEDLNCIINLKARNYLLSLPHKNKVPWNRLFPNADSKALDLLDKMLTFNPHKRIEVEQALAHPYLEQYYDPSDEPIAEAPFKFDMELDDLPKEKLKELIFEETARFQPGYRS
Chain of Mitogen-activated protein kinase 1 and 3 (ERK2 and ERK1) (Mus musculus) (Q63844 whole entry, looked up): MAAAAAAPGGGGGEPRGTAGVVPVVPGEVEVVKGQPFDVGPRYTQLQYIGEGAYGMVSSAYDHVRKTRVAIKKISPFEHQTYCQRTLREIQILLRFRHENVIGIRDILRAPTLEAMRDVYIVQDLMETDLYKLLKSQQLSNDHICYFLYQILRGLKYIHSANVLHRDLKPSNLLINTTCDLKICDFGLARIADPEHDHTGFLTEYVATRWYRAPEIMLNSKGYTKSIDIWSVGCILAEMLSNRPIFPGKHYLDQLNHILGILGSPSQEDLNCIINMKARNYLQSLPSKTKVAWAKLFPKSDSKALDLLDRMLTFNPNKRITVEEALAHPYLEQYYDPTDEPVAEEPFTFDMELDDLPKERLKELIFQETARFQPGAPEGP
Chain of Transcription factor Jun (Mus musculus) (P05627 whole entry): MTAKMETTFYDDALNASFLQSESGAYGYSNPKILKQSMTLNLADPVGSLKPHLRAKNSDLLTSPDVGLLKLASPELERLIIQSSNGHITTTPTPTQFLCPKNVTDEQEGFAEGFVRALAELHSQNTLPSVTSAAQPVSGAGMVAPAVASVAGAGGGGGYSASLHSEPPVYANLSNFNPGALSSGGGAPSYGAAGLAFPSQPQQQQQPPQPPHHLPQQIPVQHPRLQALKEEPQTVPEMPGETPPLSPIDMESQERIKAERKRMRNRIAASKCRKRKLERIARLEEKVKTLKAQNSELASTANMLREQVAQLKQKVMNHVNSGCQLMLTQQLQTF
Chain of Transcription factor Jun (Homo sapiens) (P05412 whole entry): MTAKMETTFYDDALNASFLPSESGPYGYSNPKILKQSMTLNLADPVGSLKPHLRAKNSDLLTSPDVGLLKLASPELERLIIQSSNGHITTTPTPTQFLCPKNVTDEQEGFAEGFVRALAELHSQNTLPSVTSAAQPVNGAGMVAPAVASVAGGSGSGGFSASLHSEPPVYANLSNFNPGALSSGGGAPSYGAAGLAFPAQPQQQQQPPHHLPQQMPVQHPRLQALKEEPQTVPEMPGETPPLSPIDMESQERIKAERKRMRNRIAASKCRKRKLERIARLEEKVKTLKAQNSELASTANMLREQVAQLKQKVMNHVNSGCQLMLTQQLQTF

inhibition [5]: Dose-dependent effect
inhibition [6]: Active
inhibition [7]: Dose-dependent effect
inhibition [8]: Active
inhibition [12]: Active
inhibition [13]: inactive
inhibition [14]: Active
SMILES: NCCCOc1cccc(C(=O)O)c1N
Activity (RAW264.7 [1]): Non-Toxic
Activity (RAW264.7 [2]): Dose-dependent effect
Activity (RAW264.7 [3]): Dose-dependent effect
Activity (RAW264.7 [4]): inactive
inhibition (Homo sapiens): Active
Activity (RAW264.7 [9]): Active
Activity (RAW264.7 [10]): inactive
Activity (RAW264.7 [11]): inactive
inhibition (Mus musculus): Active
